# Published values pooled from the literature.
# Target: 5-hydroxytryptamine receptor 3A (HTR3A, Homo sapiens, UniProt P46098)
# Tested at: 10 µM
# Sequence (P46098 24-478, as in one of the studies): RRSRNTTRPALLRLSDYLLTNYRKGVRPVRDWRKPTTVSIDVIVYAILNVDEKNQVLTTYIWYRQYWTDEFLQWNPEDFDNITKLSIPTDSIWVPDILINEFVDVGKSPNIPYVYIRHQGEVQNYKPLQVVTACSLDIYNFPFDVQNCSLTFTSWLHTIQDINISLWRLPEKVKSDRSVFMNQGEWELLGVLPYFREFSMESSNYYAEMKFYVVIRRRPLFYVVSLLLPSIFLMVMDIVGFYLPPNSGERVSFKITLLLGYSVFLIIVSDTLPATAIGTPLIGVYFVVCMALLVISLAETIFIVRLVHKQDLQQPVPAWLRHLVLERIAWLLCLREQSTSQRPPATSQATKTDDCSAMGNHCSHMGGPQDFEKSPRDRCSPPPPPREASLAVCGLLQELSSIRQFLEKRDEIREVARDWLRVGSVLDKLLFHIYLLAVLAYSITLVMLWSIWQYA
SMILES,test,measurement,result
Cc1c(N2CCNCC2)nc2ccc(Br)cc2c1C(=O)NC[C@H](CCC(=O)O)c1ccccc1Cl,cell-free assay,inhibition,86%
C[C@H](C(=O)N[C@H]1COc2ccccc2[C@@H]1S(C)(=O)=O)c1ccc(F)cc1,cell-free assay,inhibition,6%
Nc1ncc(-c2nc(N3CCOCC3)nc(N3CCOCC3)n2)c(C(F)F)n1,cell-free assay,remaining signal,100%
CCN(CC)CCCC[C@H](NC(=O)[C@H](CC(C)C)NC(=O)[C@H](C)NC(=O)[C@H](Cc1ccccc1)NC(=O)c1ccc(C(C)(C)C)cc1)C(=O)N[C@@H](CO)C(=O)OC,"ligand displacement, radioligand",inhibition,-21%
Clc1ccc2c(C3CCN(CCc4c[nH]c5ccccc45)CC3)c[nH]c2c1,"ligand displacement, radioligand",inhibition,38%
COc1ccc(N=Nc2ccc3[nH]cc(CCN(C)C)c3c2)cc1,"ligand displacement, radioligand",inhibition,< 50%
COc1cc2c3c(c1OC)-c1cc4c(cc1CC3N(C)CC2)OCO4 (racemic),"ligand displacement, radioligand",inhibition,44.6%
c1ccc(C(NCCNC(c2ccccc2)c2ccccc2)c2ccccc2)cc1,cell-free assay,inhibition,-16%
Cn1cncc1[C@@](O)(COc1ccc(C#N)cc1-c1ccc(OC(F)(F)F)cc1)c1ccc(C#N)cc1,cell-free assay,inhibition,-0.62%
CC(C)Cn1cnc2c(N)nc3ccccc3c21,"ligand displacement, radioligand",inhibition,8%
CC(C)N1CCC[C@H]1CNC(=O)c1cn(C2CCCC2)c(=O)c2c1c1ccccc1n2C,"ligand displacement, radioligand",inhibition,-4%
